The source of these data is ChEMBL document CHEMBL3763047, “Flavonoid derivatives as selective ABCC1 modulators: Synthesis and functional characterization” (Eur J Med Chem, 2016).

Data set [1] concerns the target T1, ABCG2 (BCRP) (Homo sapiens, UniProt Q9UNQ0).
T1 sequence (Q9UNQ0 whole entry): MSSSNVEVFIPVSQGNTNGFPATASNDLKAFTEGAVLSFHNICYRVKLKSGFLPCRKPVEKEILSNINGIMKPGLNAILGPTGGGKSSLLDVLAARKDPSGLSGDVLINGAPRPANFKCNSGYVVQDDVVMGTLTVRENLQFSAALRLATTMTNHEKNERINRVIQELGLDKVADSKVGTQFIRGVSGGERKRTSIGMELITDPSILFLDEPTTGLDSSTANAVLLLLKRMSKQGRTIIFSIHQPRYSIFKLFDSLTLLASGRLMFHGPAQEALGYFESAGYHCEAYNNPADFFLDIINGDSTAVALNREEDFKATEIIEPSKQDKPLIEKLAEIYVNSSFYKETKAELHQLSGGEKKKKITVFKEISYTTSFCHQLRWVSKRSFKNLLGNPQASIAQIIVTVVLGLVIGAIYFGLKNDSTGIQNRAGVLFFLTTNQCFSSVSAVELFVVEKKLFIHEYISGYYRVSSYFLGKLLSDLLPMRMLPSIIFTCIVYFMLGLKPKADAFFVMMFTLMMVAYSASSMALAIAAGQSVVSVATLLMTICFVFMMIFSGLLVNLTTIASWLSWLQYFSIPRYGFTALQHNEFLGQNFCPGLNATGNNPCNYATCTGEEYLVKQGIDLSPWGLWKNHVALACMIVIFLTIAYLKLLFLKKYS
Put plainly: Inhibition of ABCG2 in human MCF7/Topo cells at 10 uM by Hoechst 33342 assay relative to fumitremorgin C. The conditions noted are these: probe Hoechst 33342, read-out: Imax. Format: cell-based. Summed up:
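Hoechst 33342 microplate assay in ABCG2-overexpressing MCF-7/Topo cells, kept in EMEM with 10% FCS and 550 nM topotecan. Imax relative to 10 µM fumitremorgin C (100%). IC50 from four-parameter logistic fit. Mean ± SEM, 2–4 experiments.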

Data set [2] addresses ATP-dependent translocase ABCB1 (Homo sapiens, UniProt P08183). The data set can be described thus: Inhibition of ABCB1 in human KBV1 cells assessed as inhibition of calcein-AM efflux. Format: cell-based.
Data set [3] has as its target T2, Broad substrate specificity ATP-binding cassette transporter ABCG2 (Homo sapiens, UniProt Q9UNQ0).
T2 sequence (Q9UNQ0 whole entry): T1 sequence (Q9UNQ0 whole entry)
Put plainly: Inhibition of human ABCG2 expressed in HEK293 cells by mitoxantrone flow cytometric analysis. The format is cell-based. A general note: Flow cytometry measures light scatter and fluorescence of single cells or particles in a stream.

In data set [4] the target is T2, Broad substrate specificity ATP-binding cassette transporter ABCG2. The data set can be described thus: Inhibition of ABCG2 in human MCF7/Topo cells by Hoechst 33342 assay. The format is cell-based.
The target in data set [5] is ABCB1 (P-glycoprotein) (Homo sapiens, UniProt P08183). Put plainly: Inhibition of ABCB1 in human KBV1 cells assessed as inhibition of calcein-AM efflux at 1 uM relative to tariquidar. Format: cell-based. Particulars: probe calcein-AM, read-out: Imax; call rule not given here.
Sequence of ABCB1 (P-glycoprotein) (P08183 whole entry): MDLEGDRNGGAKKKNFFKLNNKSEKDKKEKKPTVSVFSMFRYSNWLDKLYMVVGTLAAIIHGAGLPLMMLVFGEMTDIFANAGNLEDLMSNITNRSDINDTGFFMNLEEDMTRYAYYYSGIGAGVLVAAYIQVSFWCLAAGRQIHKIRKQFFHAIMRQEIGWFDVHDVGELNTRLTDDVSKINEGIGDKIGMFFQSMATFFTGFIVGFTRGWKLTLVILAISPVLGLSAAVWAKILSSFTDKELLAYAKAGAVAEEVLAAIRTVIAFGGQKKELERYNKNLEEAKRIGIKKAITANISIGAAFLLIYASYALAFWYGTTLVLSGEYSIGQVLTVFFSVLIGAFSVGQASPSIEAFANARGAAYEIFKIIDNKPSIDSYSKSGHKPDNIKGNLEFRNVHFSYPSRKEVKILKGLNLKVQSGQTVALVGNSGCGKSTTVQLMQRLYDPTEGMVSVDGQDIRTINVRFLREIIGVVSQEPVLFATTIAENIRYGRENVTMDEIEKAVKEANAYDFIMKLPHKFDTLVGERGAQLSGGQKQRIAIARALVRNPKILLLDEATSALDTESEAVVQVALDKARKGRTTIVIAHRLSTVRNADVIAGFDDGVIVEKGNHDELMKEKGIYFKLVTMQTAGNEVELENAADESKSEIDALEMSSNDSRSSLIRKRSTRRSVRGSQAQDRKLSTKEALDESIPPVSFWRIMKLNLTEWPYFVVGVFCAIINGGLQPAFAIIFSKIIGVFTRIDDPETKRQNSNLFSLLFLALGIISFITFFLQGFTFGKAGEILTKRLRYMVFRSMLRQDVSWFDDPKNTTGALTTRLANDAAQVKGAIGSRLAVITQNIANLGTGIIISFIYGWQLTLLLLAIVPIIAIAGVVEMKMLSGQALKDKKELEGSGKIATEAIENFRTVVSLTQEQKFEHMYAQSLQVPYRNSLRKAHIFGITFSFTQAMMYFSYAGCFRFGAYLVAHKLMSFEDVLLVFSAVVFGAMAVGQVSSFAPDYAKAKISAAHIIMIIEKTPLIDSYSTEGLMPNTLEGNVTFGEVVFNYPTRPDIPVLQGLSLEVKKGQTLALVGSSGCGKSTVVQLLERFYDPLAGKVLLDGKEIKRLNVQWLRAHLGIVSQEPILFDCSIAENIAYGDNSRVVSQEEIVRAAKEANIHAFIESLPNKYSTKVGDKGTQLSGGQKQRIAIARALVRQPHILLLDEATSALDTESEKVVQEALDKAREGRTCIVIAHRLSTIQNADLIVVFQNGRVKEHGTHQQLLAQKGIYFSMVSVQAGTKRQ
In data set [6] the test system is HaCaT. Put plainly: Cytotoxicity against human HaCaT cells at 1 to 10 uM after 140 hrs by kinetic crystal violet staining based assay. The format is cell-based. In short, it runs like this:
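Spontaneously immortalized human HaCaT keratinocytes in RPMI-1640 with pyruvate, HEPES and added glucose, pre-treated with EDTA before trypsinization. Cytotoxicity followed in a kinetic assay.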

For data set [7], the target named is T3, Multidrug resistance-associated protein 1 (Homo sapiens, UniProt P33527). The data set can be described thus: Inhibition of human ABCC1 transfected in MDCK2 cells assessed as potentiation of doxorubicin-induced cytotoxicity at 1 and 5 uM by crystal violet staining based assay. The conditions noted are these: mdck-ii. The format is cell-based.
T3 sequence (P33527 whole entry): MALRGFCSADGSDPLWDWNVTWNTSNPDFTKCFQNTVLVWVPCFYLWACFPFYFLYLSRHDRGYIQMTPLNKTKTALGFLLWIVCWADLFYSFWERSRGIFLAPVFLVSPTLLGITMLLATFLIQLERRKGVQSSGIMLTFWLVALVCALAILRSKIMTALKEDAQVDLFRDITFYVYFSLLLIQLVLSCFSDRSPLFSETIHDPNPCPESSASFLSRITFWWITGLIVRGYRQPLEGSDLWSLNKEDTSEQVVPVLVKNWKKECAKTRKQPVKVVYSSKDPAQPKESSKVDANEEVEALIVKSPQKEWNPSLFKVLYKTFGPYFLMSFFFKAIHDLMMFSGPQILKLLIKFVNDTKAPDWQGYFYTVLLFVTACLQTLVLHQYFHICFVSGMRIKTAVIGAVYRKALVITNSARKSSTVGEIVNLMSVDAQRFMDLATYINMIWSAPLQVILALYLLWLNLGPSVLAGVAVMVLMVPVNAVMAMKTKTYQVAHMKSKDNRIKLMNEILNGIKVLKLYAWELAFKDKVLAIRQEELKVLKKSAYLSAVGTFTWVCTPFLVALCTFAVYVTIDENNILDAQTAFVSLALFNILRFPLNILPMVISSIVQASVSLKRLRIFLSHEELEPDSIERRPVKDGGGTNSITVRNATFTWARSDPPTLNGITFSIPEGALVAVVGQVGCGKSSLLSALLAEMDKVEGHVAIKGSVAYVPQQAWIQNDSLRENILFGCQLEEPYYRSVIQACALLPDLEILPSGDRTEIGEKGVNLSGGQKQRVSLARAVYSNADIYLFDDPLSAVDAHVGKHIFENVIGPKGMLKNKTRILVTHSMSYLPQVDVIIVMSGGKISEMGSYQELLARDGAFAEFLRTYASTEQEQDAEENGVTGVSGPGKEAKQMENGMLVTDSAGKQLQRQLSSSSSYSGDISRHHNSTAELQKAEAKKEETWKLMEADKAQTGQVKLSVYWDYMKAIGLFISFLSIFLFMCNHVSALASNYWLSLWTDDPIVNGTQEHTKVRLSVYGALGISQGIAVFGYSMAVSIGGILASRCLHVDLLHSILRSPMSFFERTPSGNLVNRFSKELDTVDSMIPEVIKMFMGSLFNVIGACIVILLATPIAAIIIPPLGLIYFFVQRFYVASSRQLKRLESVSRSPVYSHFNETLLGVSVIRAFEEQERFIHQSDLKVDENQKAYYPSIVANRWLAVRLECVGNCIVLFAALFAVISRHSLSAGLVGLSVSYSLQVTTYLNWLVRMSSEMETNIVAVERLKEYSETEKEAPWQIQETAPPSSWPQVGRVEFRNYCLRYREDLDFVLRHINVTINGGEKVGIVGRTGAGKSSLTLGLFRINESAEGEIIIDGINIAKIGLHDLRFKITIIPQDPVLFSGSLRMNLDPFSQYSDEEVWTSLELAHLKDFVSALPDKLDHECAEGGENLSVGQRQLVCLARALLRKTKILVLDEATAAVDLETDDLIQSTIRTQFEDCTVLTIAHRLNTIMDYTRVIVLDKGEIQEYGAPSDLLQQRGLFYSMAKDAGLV
Data set [8] is described as follows: Chemical stability in DMEM culture medium supplemented with 10% FCS at 37 degC after 48 hrs by RP-HPLC analysis. The format is physicochemical. Particulars: cattle. Summed up:
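Compounds held in DMEM with 10% FCS at 37 °C for up to 48 h, then analysed for degradation.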

Data set [9] deals with MRP1 (ABCC1) (Homo sapiens, UniProt P33527). The data set can be described thus: Inhibition of human MRP1 expressed in MDCK2 cells assessed as inhibition of calcein-AM efflux at 30 uM relative to reversan. Format: cell-based, MDCK-II. Particulars: MDCK2 cells expressing human MRP1, probe calcein-AM, read-out: Imax. Summed up:
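MDCKII-MRP1 cells seeded at 20,000–25,000/well and washed next day with HEPES loading buffer, pH 7.4. Loaded 60 min at 37 °C with 0.5 µM calcein-AM in buffer with BSA and pluronic F127, plus compound (10 nM–100 µM). Cells were PFA-fixed, fluorescence read at 485/535 nm, DMSO control subtracted. […] Mean ± SEM, 2–4 experiments in triplicate.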

Data set [10] in a line: Cytotoxicity against human ABCC1 transfected MDCK2 cells assessed as reduction in cell proliferation at 10 uM by crystal violet staining based assay. The format is ADME, Canis lupus familiaris. Particulars: dog, mdck-ii. Summed up:
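MDCKII-MRP1 cells transfected with human ABCC1, kept in DMEM with 10% FCS at 37 °C and 5% CO₂. Kinetic crystal violet chemosensitivity assay with the modulator alone; proliferation followed over time.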

Data set [11] concerns Plasma. Put plainly: Metabolic stability in NMRI mouse plasma assessed as compound degradation at 140 uM after 1 min to 24 hrs by RP-HPLC analysis.
Data set [12] has as its target T3, Multidrug resistance-associated protein 1. Put plainly: Inhibition of human ABCC1 transfected in MDCK2 cells assessed as potentiation of etoposide-induced cytotoxicity at 1 uM by crystal violet staining based assay. The conditions noted are these: mdck-ii. Format: cell-based.
Data set [13] has the same target. The data set can be described thus: Inhibition of human ABCC1 transfected in MDCK2 cells assessed as potentiation of etoposide-induced cytotoxicity at 1 and 5 uM by crystal violet staining based assay. Format: cell-based. Particulars: mdck-ii.

Sequence of ATP-dependent translocase ABCB1 (P08183 whole entry): as the sequence (P08183 whole entry) above
Sequence of MRP1 (ABCC1) (P33527 whole entry): as the sequence (P33527 whole entry) above

Broadly, the IC50 is the concentration that inhibits the measured activity by half. Broadly, the % inhibition is the relative decrease from the control value, in per cent. `O=C(c1cc(=O)c2c(OCc3ccccc3)cccc2o1)N1CCN(Cc2ccccc2)CC1`: the Emax at 10 µM in data set [1] was 84.1%. In addition, the IC50 in data set [2] (read-out: IC50) is 15.8 µM; in data set [4] (read-out: IC50), 16.3 µM. In data set [3], this compound returned a % inhibition of 9.8%. Also, the inhibition at 1 µM in data set [5] is 34.3%.
With `COc1cc(OC)c2c(=O)cc(N3CCN(Cc4ccc5nonc5c4)CC3)oc2c1`, the Activity result in data set [6] and in data set [10] was “Non-toxic” throughout. The “inhibition (INH)” value in data set [7] and in data set [12] was “Active” throughout. Besides, the Stability entry in data set [8] and in data set [11] was “Stable” throughout. For the same compound, the inhibition at 30 µM in data set [9] is 120%. Besides, the IC50 result in data set [2] (kbv1) and in data set [4] (mcf7/topo) was “Not Active” each time.
In the case of `O=C(NCCCN1CCOCC1)c1cnn2c(-c3ccccc3)cc(-c3ccccc3)nc12`, the “inhibition (INH)” value in [7] and in [13] was “Active” in each case. Besides, the Activity result in data set [10] is given as “Non-toxic”. Also, in [2] (read-out: IC50), the IC50 was 6.8 µM. In addition, the inhibition at 1 µM in data set [5] was 143%.
